Data: ChEMBL document CHEMBL1122617, “6,7-Dihydroxy-3-chromanamine: synthesis and pharmacological activity of an oxygen isostere of the dopamine agonist 6,7-dihydroxy-2-aminotetralin” (J Med Chem, 1984)

Experiments:
Rattus norvegicus [1] = organism: Rattus norvegicus; test: Binding affinity to rat corpus striatum was determined using [3H]NPA as radioligand; format: functional
How it was run: (§1)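 Male rat (200-225 g) striatal homogenate, 2.5 mg wet weight per tube, in 15 mM Tris-HCl pH 7.5 with 1 mM EDTA and 0.01% ascorbic acid. [3H]NPA 0.50 nM final, 25 °C for 20 min. Nonspecific binding with 1 μM d-butaclamol. Displacer tested over 10⁻¹¹–10⁻⁵ M in triplicate. IC50 = 50% reduction of specific binding, mean ± SEM of three experiments.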

Rattus norvegicus [2] = organism: Rattus norvegicus; test: Concentration required to reduce the specific binding of [3H]NPA by 50% to rat corpus striatum; format: functional, organism-based; how it was run: as §1
[3] = Partition coefficient (logP); format: physicochemical; conditions: octanol/water
How it was run: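 Log P measured in octanol-phosphate buffer at pH 7.4. Phases analysed by the same HPLC-electrochemical method. Mean ± SD, n = 6.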

Rattus norvegicus [4] = test: Effect on DOPAC metabolism was determined by measuring concentration of DOPAC at a time interval of 0 minutes after ip administration of 100 umol/kg of compound; format: functional, organism-based
Rattus norvegicus [5] = test: Effect on HVA metabolism was determined by measuring concentration of HVA at a time interval of 15 minutes after ip administration of 100 umol/kg of compound; format: functional, organism-based
How it was run: (§2)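 Female rats (180-200 g) given 100 μmol/kg ip in saline with 0.1% sodium metabisulfite, killed at 15 or 45 min. Striatum frozen on dry ice and kept at -80 °C. DA, DOPAC and HVA isolated on Sephadex G-10, then measured by reversed-phase C18 HPLC with amperometric detection. Control cerebellum used as blank. Not corrected for recovery (86-89%). Mean ± SEM.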

Rattus norvegicus [6] = test: Effect on DOPAC metabolism was determined by measuring concentration of DOPAC at a time interval of 15 minutes after ip administration of 100 umol/kg of compound; format: functional, organism-based; how it was run: as §2
Rattus norvegicus [7] = test: Effect on DA metabolism was determined by measuring concentration of DA at a time interval of 0 minutes after ip administration of 100 umol/kg of compound; format: functional, organism-based
Rattus norvegicus [8] = test: Effect on 6,7-dihydroxy-3-chromanamine metabolism was determined by measuring concentration of 6,7-dihydroxy-3-chromanamine at a time interval of 15 min after ip administration of 100 umol/kg of compound; format: functional, organism-based
How it was run: (§3)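 Female rats (180-200 g) given 100 μmol/kg ip in saline with 0.1% sodium metabisulfite. Killed at 15 or 45 min; striatum dissected, frozen on dry ice and kept at -80 °C. Drug level measured by HPLC with electrochemical detection, mobile phase 0.1 M phosphate-acetate pH 4.5, against a standard. Corrected for 78.8% recovery from spiked brain. Mean ± SEM, n = 8.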

Rattus norvegicus [9] = test: Effect on DOPAC metabolism was determined by measuring concentration of DOPAC at a time interval of 45 minutes after ip administration of 100 umol/kg of compound; format: functional, organism-based; how it was run: as §2
Rattus norvegicus [10] = test: Effect on HVA metabolism was determined by measuring concentration of HVA at a time interval of 0 minutes after ip administration of 100 umol/kg of compound; format: functional, organism-based
Rattus norvegicus [11] = test: Effect on DA metabolism was determined by measuring concentration of DA at a time interval of 15 minutes after ip administration of 100 umol/kg of compound; format: functional, organism-based; how it was run: as §2
Rattus norvegicus [12] = test: Effect on 6,7-dihydroxy-3-chromanamine metabolism was determined by measuring concentration of 6,7-dihydroxy-3-chromanamine at a time interval of 45 min after ip administration of 100 umol/kg of compound; format: functional, organism-based; how it was run: as §3
Rattus norvegicus [13] = test: Effect on DA metabolism was determined by measuring concentration of DA at a time interval of 45 min after ip administration of 100 umol/kg of compound; format: functional, organism-based; how it was run: as §2
Rattus norvegicus [14] = test: Effect on HVA metabolism was determined by measuring concentration of HVA at a time interval of 45 minutes after ip administration of 100 umol/kg of compound; format: functional, organism-based; how it was run: as §2

SMILES | Ki (Rattus norvegicus [1]) [nM] | IC50 (Rattus norvegicus [2]) [nM] | logP [3] | Concentration (Rattus norvegicus [4]) [µg/g] | Concentration (Rattus norvegicus [5]) [µg/g] | Concentration (Rattus norvegicus [6]) [µg/g] | Concentration (Rattus norvegicus [7]) [µg/g] | Concentration (Rattus norvegicus [8]) [nM/g] | Concentration (Rattus norvegicus [9]) [µg/g] | Concentration (Rattus norvegicus [10]) [µg/g] | Concentration (Rattus norvegicus [11]) [µg/g] | Concentration (Rattus norvegicus [12]) [nM/g] | Concentration (Rattus norvegicus [13]) [µg/g] | Concentration (Rattus norvegicus [14]) [µg/g]
CN1CCc2cccc3c2[C@H]1Cc1ccc(O)c(O)c1-3 [APOMORPHINE] | 10.5 | 22.6 | – | – | – | – | – | – | – | – | – | – | – | –
NC1CCc2cc(O)c(O)cc2C1 (centres undefined) | 12 | 24.5 | 1.88 | – | – | – | – | – | – | – | – | – | – | –
NC1COc2cc(O)c(O)cc2C1 (centres undefined) | 144 | 259 | 1.39 | 1.05 | 0.83 | 0.97 | 9.87 | 0.34 | 1.02 | 0.91 | 10.5 | 0.2 | 10.8 | 1.02
